Results gathered from unrelated publications.
Protocols differ between the studies behind these lines.
HRH1: Histamine H1 receptor (HRH1, Homo sapiens, UniProt P35367)
Adora1: Adenosine receptor A1 (Adora1, Rattus norvegicus, UniProt P25099)

For CC(C)[C@@H](CC[C@@H](C)[C@H]1CC[C@H]2[C@@H]3[C@H](O)C[C@H]4C[C@@H](NCCCNCCCCNCCCN)CC[C@]4(C)[C@H]3CC[C@]12C)OS(=O)(=O)O, the Ki was 6000 nM (Tyrosine-protein phosphatase non-receptor type 2 (PTPN2, Homo sapiens, UniProt P17706); enzyme activity; inhibitor).
For Nc1nc2ncc(CNc3ccc(C(=O)N[C@@H](CCC(=O)O)C(=O)O)cc3)nc2c(=O)[nH]1, the Ki was 590 nM (Proton-coupled folate transporter (Homo sapiens, UniProt Q96NT5); transporter uptake; inhibitor; radiometric; pH 5.5).
The Ki of O=C1CCCc2ccc(OCc3ccc(OCCCN4CCCCC4)cc3)cc21 is reported as 3690 nM (HRH1; ligand displacement; radioligand; cell membranes).
The Ki of CCCCCCN1CCCn2c1nc1c2c(=O)n(C)c(=O)n1C is reported as 2870 nM (Adora1; ligand displacement; radioligand; cell membranes).
The Ki of CN(C)c1ccc(/C=C/C=C2\CCc3ccc(OCCCN4CCCCC4)cc3C2=O)cc1 is reported as 1970 nM (HRH1; ligand displacement; radioligand; cell membranes).
With CC[C@H](NC(=O)[C@H](CS(=O)(=O)CC1CC1)N[C@@H](c1ccc(F)cc1)C(F)(F)F)C(=O)C(=O)NC1CC1 the Ki was 0.25 nM (Cathepsin L2 (CTSV, Homo sapiens, UniProt O60911); enzyme activity; inhibitor; fluorescence; with preincubation).
The Ki of C#CCN1CCCn2c1nc1c2c(=O)n(C)c(=O)n1C is reported as at least 25000 nM (Adora1; ligand displacement; radioligand; cell membranes).
For CN1CCC(C2c3ccccc3C=Cc3ccccc32)CC1, the Ki was 0.501 nM (HRH1; cell-free assay; radioligand).
CCCCN1CCC(COC(=O)c2ccc(N)c(OCF)c2)CC1 gave a Ki of over 10000 nM (Beta-1 adrenergic receptor (ADRB1, Homo sapiens, UniProt P08588); cell-free assay; radioligand).
The Ki of CN1CCN(c2ccc(-c3ccnn3-c3ccc(S(N)(=O)=O)cc3)cc2)CC1 is reported as 288 nM (Carbonic anhydrase 9 (CA9, Homo sapiens, UniProt Q16790); enzyme activity; inhibitor).
CCCCCN1CCCn2c1nc1c2c(=O)n(C)c(=O)n1C has a Ki of 3160 nM (Adora1; ligand displacement; radioligand; cell membranes).
NC(=O)CCNC(=S)NCCCC[C@H](NS(=O)(=O)c1cccc(F)c1)C(=O)N[C@@H](Cc1c[nH]c2ccccc12)C(=O)NC1CCC1 has a Ki of 3300 nM (NAD-dependent protein deacylase sirtuin-5, mitochondrial (SIRT5, Homo sapiens, UniProt Q9NXA8); enzyme activity; inhibitor).
CC[C@H](C)[C@H](NC(=O)[C@H](CCC(=O)O)NC(=O)[C@H](CC(=O)O)NC(=O)CNC(=O)[C@H](CC(C)C)NC(=O)[C@H](CCCNC(=N)N)NC(=O)[C@H](CCC(N)=O)NC(=O)[C@H](CC(C)C)NC(=O)[C@H](CO)NC(=O)[C@H](CCC(N)=O)NC(=O)[C@@H](NC(=O)[C@H](CC(C)C)NC(=O)[C@H](Cc1c[nH]c2ccccc12)NC(=O)[C@@H](NC(=O)[C@H](CCC(=O)O)NC(=O)[C@@H]1CCCN1C(=O)[C@H](CCCNC(=N)N)NC(C)=O)[C@@H](C)CC)[C@@H](C)O)C(=O)N[C@@H](CC(N)=O)C(=O)N[C@@H](C)C(=O)N[C@@H](Cc1ccc(O)cc1)C(=O)N[C@@H](Cc1ccc(O)cc1)C(=O)N[C@@H](C)C(=O)N[C@@H](CCCNC(=N)N)C(N)=O gave a Ki of 3.4 nM (Induced myeloid leukemia cell differentiation protein Mcl-1 (MCL1, Homo sapiens, UniProt Q07820); ligand displacement; FP).
